# CYP2C9 inhib = inhibitors of human CYP2C9; CYP2C9 Supersomes, luciferin-H conversion, luminescence; inhibition, % at 5 µM; 96,000 tested, 20% active; AID 777;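 active = blocking of liver enzyme CYP2C9 beyond about 50% at 5 µM, limit read from the data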
# Target sequence (P11712 whole entry, looked up): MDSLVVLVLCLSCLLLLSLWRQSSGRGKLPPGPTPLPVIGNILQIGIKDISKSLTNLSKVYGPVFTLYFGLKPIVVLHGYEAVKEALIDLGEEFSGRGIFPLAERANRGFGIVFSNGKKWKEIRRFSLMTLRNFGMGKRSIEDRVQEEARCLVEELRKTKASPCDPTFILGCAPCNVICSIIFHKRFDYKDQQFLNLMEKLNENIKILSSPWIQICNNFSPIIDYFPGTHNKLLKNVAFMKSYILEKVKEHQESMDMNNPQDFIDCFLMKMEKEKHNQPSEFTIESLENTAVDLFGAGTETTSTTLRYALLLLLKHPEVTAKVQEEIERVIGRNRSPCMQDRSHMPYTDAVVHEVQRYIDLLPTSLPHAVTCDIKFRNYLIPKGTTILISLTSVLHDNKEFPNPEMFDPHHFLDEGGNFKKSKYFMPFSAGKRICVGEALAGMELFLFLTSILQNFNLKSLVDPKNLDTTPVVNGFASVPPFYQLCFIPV
# CYP2C19 inhib = blocks human cytochrome P450 2C19 | P33261 | CYP2C19 Supersomes, luciferin-H EGE luminescence, 30 min | inhibition, % at 5 µM | 96,000 tested, 21% active;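 active = CYP2C19 inhibition above a set limit at 5 µM in the primary screen, cut at about 50% in these data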
# CYP2C19 act = activators of human cytochrome P450 2C19; P33261; recombinant CYP2C19, luciferin-H EGE luminescence; active compounds read high; 0 = fully inhibited enzyme, 1 = untreated enzyme; activation factor at 5 µM; 96,000 tested, under 10 active;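 active = activation factor of at least 2 at 5 µM in the primary screen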
# tolC growth inh = blocks growth of E. coli BW25113 tolC mutant; OD615; growth inhibition, % at 10 µM (by protocol); 65,000 tested, 2.2% active; AID 573;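 active = growth inhibition at or above a cutoff equal to the mean over every tested compound plus 3 SD, cut at about 60% in these data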;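 note: growth measured after 20 h incubation at 37 °C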
#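 Assay system: tolC-deleted E. coli BW25113. Medium: kanamycin-containing LB broth (50 µg/mL). Dosing: 10 µM final, single dose. Timing: bacterial growth with compound for 20 h at 37 °C. Detection: A615 absorbance measurement. Read-out basis: growth inhibition in percent.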
# CYP2C9 act = activators of human CYP2C9. recombinant CYP2C9, luciferin-H conversion, luminescence; active compounds read high; factor 1 = untreated enzyme, 0 = blocked. AID 1024. 96,000 tested, 1.4% active. P11712. activation factor at 5 µM;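 active = activation factor of 2 or more for CYP2C9 at a 5 µM dose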
# Ecoli WT expand = blocks growth of wild type E. coli BW25113; OD600 absorbance; growth inhibition, % at 100 µM; 98,000 tested, 0.15% active;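 active = growth inhibition above about 50% at one test dose, limit read from the data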;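 note: growth measured after 20 h incubation at 37 °C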
# A number is an active result; - = inactive; . = no result shown. The list is not random: actives were taken first. Their share in the collection is about 29%.
SMILES,CYP2C9 inhib,CYP2C19 inhib,CYP2C19 act,tolC growth inh,CYP2C9 act,Ecoli WT expand
Cc1ccc(/C=C2/CCc3c([nH]c4ccccc34)C2=O)cc1,-,63,-,.,-,-
Cc1cc(C(=O)NCc2cccs2)cs1,-,73,-,-,-,-
CCOC(=O)c1[nH]c(COC(=O)c2ccccc2NC(=O)c2ccco2)c(C(=O)OCC)c1C,87.6,-,-,-,-,-
O=C(NCc1ccccc1)NS(=O)(=O)c1ccccc1Cl,-,-,-,-,-,-
CCOC(=O)c1cnc(SC)nc1Oc1cccc(NC(=O)c2ccc(C)cc2)c1,-,-,-,.,-,-
C=CCSc1nnc(NC(=O)c2cccc(S(=O)(=O)N3CCOCC3)c2)s1,-,-,-,-,-,-
CC1CCCCC1NC(=O)CC1Oc2ccccc2NC1=O (stereo not given),-,-,-,-,-,-
Cc1cc(C(F)(F)F)nn1CC(=O)N1CCOCC1,-,-,-,.,-,-
Cc1[nH]c(=O)[nH]c(=O)c1S(=O)(=O)NCCOC12CC3CC(CC(C3)C1)C2,-,-,-,-,-,-
CCc1ccc2[nH]c(=O)c(CN(CCCN3CCOCC3)C(=O)Nc3ccccc3)cc2c1,-,56,-,-,-,-
CC1CC(C(F)(F)C(F)(F)F)n2nc(C(=O)O)cc2N1 (stereo not given),-,-,-,-,-,-
COC(=O)C1CCN(C(c2ccc(OC)c(OC)c2)c2sc3nc(C)nn3c2O)CC1 (stereo not given),-,-,-,-,-,-
COc1ccc(N2Cc3ccccc3C2)cc1Cl,58.3,-,-,-,-,-
O=C(NCc1ccncc1)C1COc2ccccc2O1 (stereo not given),-,51,-,.,-,-
Cc1ccccc1P(=O)(CO)c1ccccc1C,-,-,-,-,-,-
CCc1ccccc1N(CC(=O)O)S(C)(=O)=O,-,-,-,-,-,-
C/C(N)=C(/C#N)C(=O)COC(=O)CCS(=O)(=O)c1ccccc1,-,-,-,.,-,-
COc1cc(NC(=O)CN2CCN(S(=O)(=O)c3ccc(C(C)C)cc3)CC2)cc(OC)c1,-,74,-,-,-,-
Cc1nn(-c2nc3ccccc3n2Cc2ccccc2)c2c1C(=O)CC(C)(C)C2,66,53,-,91,-,-
CCCC(=O)Nc1ccc(S(=O)(=O)N2CCCC2)cc1,-,-,-,.,-,-
O=C1CC(=O)N(CCc2ccccc2)C(=O)N1CCc1ccccc1,58,-,-,-,-,-
COc1cc(C)c(Cl)c(C)c1S(=O)(=O)NCc1cccnc1,-,-,-,.,-,-
COCCn1c(N)c(S(=O)(=O)c2cccs2)c2nc3ccccc3nc21,-,-,-,-,-,-
Cc1cc(C)cc(OCC(=O)Nc2ccc(F)cc2)c1,-,59.4,-,.,-,-
CCOc1ccc(C(C)=O)cc1COC(=O)C1=COCCO1,-,64,-,-,-,-
SMILES,CYP2C9 inhib,CYP2C19 inhib,CYP2C19 act,tolC growth inh,CYP2C9 act,Ecoli WT expand
Cc1ccc(Cl)cc1N1CCN(C(=O)COc2ccc(S(=O)(=O)NC(C)C)cc2)CC1,-,-,-,63,-,-
CCOC(=O)c1cnc(SC)nc1Nc1cccc(F)c1,70,-,-,-,-,-
COC(=O)c1ccc(C(=O)OC)c(NC(=O)CS(=O)(=O)Cc2ccccc2)c1,-,-,-,.,-,-
O=C(N/N=C/c1ccc(F)cc1)c1cc(-c2ccco2)nc2ccccc12,-,-,-,.,-,-
O=[N+]([O-])c1ccc(C2CCCC/C2=N\OCc2cccc(F)c2)c([N+](=O)[O-])c1 (stereo not given),-,-,-,.,-,-
CCc1ccc(C2CC(c3ccccc3C)n3nc(N)nc3N2)cc1 (stereo not given),-,-,-,-,-,-
CCOC(=O)CC(=O)CSc1nc2c(sc(=S)n2-c2ccccc2)c(=O)[nH]1,66,-,-,-,-,-
NC(=O)CSc1nnc(C2CC2)n1Cc1ccccc1,-,-,-,-,-,-
Cc1ccc(C2=NC(C)(C)N=C2SCC(=O)Nc2ccc(Cl)cc2)cc1,-,-,-,.,-,-
COc1ccc(Cl)cc1NC(=O)C(C)N1CCN(C/C=C/c2ccccc2)CC1 (stereo not given),91.4,97.3,-,.,-,-
COc1ccc(Cl)cc1-c1n[nH]c(=S)n1C1CCCCC1,-,79.8,-,.,-,-
Cc1nnc(SCc2ccccc2C#N)n1-c1ccccc1,-,-,-,-,-,-
CCCC(=O)Nc1cccc(NC(=O)CN2CCN(c3ccccc3OC)CC2)c1,76.8,87.8,-,-,-,-
O=C(COC(=O)c1ccc(Br)o1)NCCCc1ccccc1,71,-,-,-,-,-
O=C(CC1COc2ccccc2O1)Nc1ccccn1 (stereo not given),-,-,-,-,-,-
O=C(C1CCCN(S(=O)(=O)c2ccc(Cl)cc2)C1)N(Cc1cccs1)C1CC1 (stereo not given),-,69,-,-,-,-
O=C(NC1CCCc2ccccc21)C1CCN(c2c(N3CCCC3)c(=O)c2=O)CC1 (stereo not given),.,.,.,-,.,.
O=C(Nc1ccc(S(=O)(=O)N2CCCC2)cc1)N1c2ccccc2Sc2ccccc21,74.3,-,-,.,-,-
Cn1c(Sc2nc3ccccc3n2C)nc2ccccc21,53,95,-,-,-,-
COc1ccc(CN2CCN(S(=O)(=O)c3ccc(F)cc3)CC2)cc1OC,-,-,-,-,-,-
Cc1c(NS(=O)(=O)c2cccs2)c(=O)n(-c2ccccc2)n1C,-,55,-,-,-,-
CCOC(=O)c1[nH]c2ccc(OC)cc2c1NC(=O)OC,-,-,-,-,-,-
O=C(c1cccnc1)N1CCN(C(=O)c2cccs2)CC1,-,-,-,-,-,-
Cc1ccc(C2(C)NC(=O)N(Cc3c(C)noc3C)C2=O)cc1 (stereo not given),-,53,-,-,-,-
CNC(=O)CSCc1cnn(-c2ccccc2)c1-n1cccc1,-,76,-,.,-,-
SMILES,CYP2C9 inhib,CYP2C19 inhib,CYP2C19 act,tolC growth inh,CYP2C9 act,Ecoli WT expand
Cc1ccc(C(=O)/C=C/c2ccccc2)o1,57,69,-,.,-,-
CCCCCN(C(=O)NC(=O)Nn1cnnc1)S(C)(=O)=O,-,-,-,-,-,-
O=c1/c(=C\c2cccnc2)sc2nc3ccccc3n12,-,-,-,-,-,-
COC(=O)[C@H](C)NC(=O)Nc1cc(Cl)ccc1C,-,-,-,.,-,-
CCCCS(=O)CC(O)COc1ccc(C(C)(C)C)cc1 (stereo not given),-,58,-,-,-,-
COc1cc(OC)cc(C(=O)N2CCN(c3ccccc3F)CC2)c1,-,52.8,-,-,-,-

# Screens deposited in PubChem BioAssay by several laboratories.
